Screening results from PubChem BioAssay.
This is a sample that favours compounds with a hit; in the whole collection about 2.7% have one here.
ABHD4 inh – inhibitors of mouse ABHD4. Q8VD66. purified mABHD4, FP-Rh probe fluorescence polarization. inhibition, % at 8.92 µM. 370,000 tested, 0.54% active. AID 720543;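 active means inhibition exceeding the mean over every tested compound plus 3 SD, cut at about 30% in these data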
Target sequence (Q8VD66 whole entry, looked up): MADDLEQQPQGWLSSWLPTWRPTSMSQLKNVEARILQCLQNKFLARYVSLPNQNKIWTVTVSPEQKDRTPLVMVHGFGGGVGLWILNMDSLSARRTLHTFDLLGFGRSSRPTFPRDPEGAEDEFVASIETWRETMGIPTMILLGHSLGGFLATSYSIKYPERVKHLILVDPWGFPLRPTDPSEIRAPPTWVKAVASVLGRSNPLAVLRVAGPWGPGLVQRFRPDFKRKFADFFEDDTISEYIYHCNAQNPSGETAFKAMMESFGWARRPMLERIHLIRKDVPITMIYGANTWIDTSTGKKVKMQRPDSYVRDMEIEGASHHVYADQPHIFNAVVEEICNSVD
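Test system: mABHD4 protein | Buffer or medium: HEPES pH 7.0 buffer, 150 mM NaCl, 0.01% Pluronic F-127 | Probe or stimulus: FP-Rh fluorescent activity-based probe, added after compound pre-incubation | Timing: Pre-incubation 45 min, probe exposure 60 min, at 25 °C | Technique: Fluorescence polarization, excitation 525 nm, emission 598 nm, BODIPY TMR filters | Repeats: Single well per compound (singlicate)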
SIAE inh – blocks human sialic acid acetylesterase. Q9HAT2. SIAE FP-Rh probe binding, fluorescence polarization. inhibition, % at 9.66 µM. 370,000 tested, 0.69% active. AID 1053197;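 active means inhibition above a cutoff: mean of compounds within the control limits plus 3 SD of those, cut at about 17% in these data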
TCR CD3 inh – blocks the human TCR-CD3 interaction; TAMRA-labeled TCR probe fluorescence, biochemical; inhibition, % at 9.4 µM; 360,000 tested, 0.37% active; AID 651800; in the data active means inhibition above about 19%;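 further: recombinant mutant TCR 2C K166C tagged with TAMRA read by polarization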
HTRA1 inh – inhibitors of human serine peptidase HTRA1; Q92743; recombinant HTRA1, FP-rhodamine activity-based probe, fluorescence polarization; inhibition, % at 5.96 µM; 340,000 tested, 0.5% active; AID 504803; in the data active means inhibition above about 36%
PRMT1 inh – PRMT1 (human) inhibition, primary screen. recombinant PRMT1, activity-based probe fluorescence polarization. AID 652257. 370,000 tested, 1.3% active. inhibition, % at 2.79 µM. Q99873;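 active means inhibition above about 21% made by adding two undisclosed values, limit read from the data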
Numbers stand for hits; i = inactive; nt = no result shown.

SMILES	ABHD4 inh	SIAE inh	TCR CD3 inh	HTRA1 inh	PRMT1 inh
COc1ccc(C(=O)N/N=C/c2c[nH]c3ccccc23)cc1	i	i	i	i	i
CCCN(C(=O)c1cc(S(=O)(=O)N(C)c2ccc(OCC)cc2)ccc1C)C1CCS(=O)(=O)C1 (centres undefined)	i	i	i	i	i
S=C1Cc2ccccc2N1	34.1	i	i	i	34.8
CCOC(=O)C(N)CSC1CC(=O)N(CCc2ccccc2)C1=O (centres undefined)	i	i	i	i	21.9
CCOC(=O)CNC(=O)Cn1cnc2c(nnn2-c2ccc(OC)cc2)c1=O	i	i	i	i	i
Cc1cccc(NC(=O)CSCC(=O)N(C)Cc2c(F)cccc2Cl)c1	i	i	i	i	i
CCn1c2ccccc2c2cc(NC(=O)CSc3nnc(-c4cccc(Cl)c4)o3)ccc21	i	26.8	i	i	i
Oc1ccccc1-c1cc(-c2ccco2)[nH]n1	i	i	i	i	23.1
COc1cc2c(cc1OC)CN(C(=O)CSC1=NCCS1)CC2	i	i	i	i	i
COc1ccc(CCNC(=O)c2sc(=S)n(C)c2N)cc1	i	i	i	i	i
COc1ccc(CCNC(=O)Nc2cccs2)c(OC)c1	i	i	i	i	22.6
O=C(Nc1ccc(S(=O)(=O)Nc2ncccn2)cc1)c1ccc2ncsc2c1	i	i	i	i	24
COC(=O)[C@H](C(C)C)N1Cc2nnn(Cc3ccccc3)c2C=CS1(=O)=O	i	i	nt	nt	i
CCCc1ccc(-c2cc(NC(=O)Cc3c(C)[nH]c4ccccc34)ccc2N(C)c2cccnc2)cc1	37.2	i	i	nt	i
CC(=O)NC(c1ccco1)c1cc(Cl)c2ccccc2c1O (centres undefined)	i	i	i	i	i
CC(=O)NC(c1ccco1)c1cc(F)c2cccnc2c1O (centres undefined)	i	i	i	i	i
Cc1csc(N2C(=O)C3C4CCC(O4)C3C2=O)n1 (centres undefined)	i	i	i	i	i
COC(=O)c1sc2nc(-c3ccccc3)c3c(c2c1N)CCCC3	i	i	i	i	i
O=C(CSc1nnc(-c2ccc(Cl)cc2)n1Cc1ccco1)c1cccs1	i	i	i	i	23.4
Cc1ccccc1C(=O)N1CCC(C(=O)Nc2cccc(F)c2)CC1	i	26.3	i	i	i
O=C(CCc1nc2ccccc2c(=O)[nH]1)OCc1ccc(Cl)cc1Cl	i	i	i	i	i
Cc1ccc(Nc2ccc(C(=O)O)cc2N)cc1	i	i	i	nt	23.6
CCOC(=O)N1CCC(NC(=O)CSCc2nc(-c3ccc(OC)cc3)oc2C)CC1	i	i	i	i	i
C=CCn1c(SCC(=O)NCCOC)nc2scc(-c3ccco3)c2c1=O	i	i	i	i	47.3
O=C1N/C(=C/c2ccc(N3CCOCC3)o2)C(=O)N1c1ccccc1	i	i	i	i	46.2
SMILES	ABHD4 inh	SIAE inh	TCR CD3 inh	HTRA1 inh	PRMT1 inh
CC(=O)C(Sc1nn(C)c(=S)s1)C(=O)Nc1ccccc1 (centres undefined)	i	i	i	i	24
COc1ccc(OC)c(S(=O)(=O)N2CCCCC2C(=O)N2CCCN(C)CC2)c1 (centres undefined)	i	i	nt	nt	i
O=C(/C=C/c1ccco1)Nc1nc(-c2ccccn2)cs1	i	i	i	i	23.0
C=CCc1cccc(/C=N/c2ncccc2O)c1O	i	i	i	i	21.8
C#CCNC(=O)C[C@@H]1C[C@@]2(C(=O)OCC)CCCC=C2N(CCC2=CCCCC2)C1=O	i	i	i	nt	i
COc1ccc(/C(O)=C2/C(=O)C(=O)N(Cc3ccco3)C2c2cccs2)cc1 (centres undefined)	i	i	i	i	24
COC(=O)C1=C(C)OC(N)=C(C#N)C1c1ccccc1 (centres undefined)	i	i	i	i	i
Cc1ccn(-c2cc(O)c(-n3ccc(C)n3)cc2O)n1	i	i	i	i	i
Cc1ccc(-c2nc3c(c(=O)c4ccccc4n3C)c(=O)n2Cc2ccco2)cc1	i	i	i	i	22.5
Oc1ccc(Br)cc1C=Nc1ccc(Cl)cc1	i	i	i	i	i
COc1cccc(-c2cccc3c4c([nH]c23)[C@@H]2C[C@H]3[C@@H](C(=O)N2CC4)[C@H](C)ON3C)c1	i	i	i	nt	i
S=c1[nH]nc(-c2n[nH]c3c2CCC3)n1N=Cc1c[nH]c2ccccc12	i	i	nt	nt	22.4
